According to PubChem BioAssay AID493015 (Southern Research Specialized Biocontainment Screening …, 2011):
Calls of active or inactive are those of the source.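 The calls were made as follows: active = cell viability under 70% at any tested dose, a measure not printed in our tables; inactive = the rest.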

test system: HEp-2 cells, viability, luminescence (cytotoxicity counter-screen); test: HEp-2 viability loss, luminescent readout – cell-based, synthesized compounds, set 4, cytotoxicity control for RSV inhibitor project, dose response (AID 493015)
In short: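 Assay system: HEp-2 cells / Medium: DMEM/F12 plus heat-inactivated FBS / Dosing: 8-point 1:2 series, 50–0.39 µM, 0.5% DMSO / Schedule: 6-day compound exposure, 37 °C / Detection: CellTiter-Glo luminescence / Replicates: each concentration tested in triplicate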

Row | Structure (SMILES) | CC50
1 | CC(C)c1ccccc1NC(=O)[C@@H]1CCCN1S(=O)(=O)c1cccc2cccnc12 | 16.5 µM
2 | COc1ccccc1CNC(=O)C1CCN(S(=O)(=O)c2cccc3nonc23)CC1 | > 50 µM (inactive)
3 | Cc1ccc2c(c1)CCN2C(=O)[C@@H]1CCCN1S(=O)(=O)c1cccc2cccnc12 | 18.1 µM
4 | Cc1cccc(NC(=O)[C@@H]2CCCN2S(=O)(=O)c2cccc3cccnc23)c1 | 27.6 µM
5 | O=C(Nc1ccccc1)[C@@H]1CCCN1S(=O)(=O)c1cccc2cccnc12 | 49 µM
